Assays:
Assay type in all cases: functional
Details in all cases: read-out: GI
[1] = tested on: HCT-116; assay: Antiproliferative activity against human HCT-116 cells assessed as cell growth inhibition at 10 uM incubated for 48 hrs by SRB assay relative to control
[2] = tested on: 786-0; assay: Antiproliferative activity against human 786-0 cells assessed as cell growth inhibition at 10 uM incubated for 48 hrs by SRB assay relative to control
[3] = tested on: Hs-578T; assay: Antiproliferative activity against human Hs-578T cells assessed as cell growth inhibition at 10 uM incubated for 48 hrs by SRB assay relative to control
Method in brief: (§1)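 Cells plated in 96-well plates at […] cells/well and preincubated 24 h at 37 °C, 5% CO2. Time-zero plates were TCA-fixed. Compound was diluted in medium with 50 µg/mL gentamicin and cells exposed for 48 h. Adherent cells fixed with 10% final TCA; suspension cells with 16% final TCA. Plates stained with 0.4% SRB in 1% acetic acid, dye solubilized in 10 mM Trizma, absorbance read at 515 nm. Percent growth calculated against time-zero and control.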

[4] = tested on: NCI-H522; assay: Antiproliferative activity against human NCI-H522 cells assessed as cell growth inhibition at 10 uM incubated for 48 hrs by SRB assay relative to control; method in brief: as §1
[5] = tested on: CAKI-1; assay: Antiproliferative activity against human CAKI-1 cells assessed as cell growth inhibition at 10 uM incubated for 48 hrs by SRB assay relative to control
[6] = tested on: HL-60(TB); assay: Antiproliferative activity against human HL-60(TB) cells assessed as cell growth inhibition at 10 uM incubated for 48 hrs by SRB assay relative to control
Method in brief: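 Cells were plated at […] cells/well and preincubated 24 h at 37°C, 5% CO2, with time-zero plates TCA-fixed. Compound was diluted from DMSO stock in medium with 50 µg/mL gentamicin, then exposed for 48 h. Settled suspension cells were fixed with 80% TCA (final 16%), stained with 0.4% SRB and solubilized in 10 mM Trizma, A515. Growth was taken relative to Tz and control.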

[7] = tested on: M14; assay: Antiproliferative activity against human M14 cells assessed as cell growth inhibition at 10 uM incubated for 48 hrs by SRB assay relative to control; method in brief: as §1
[8] = tested on: OVCAR-3; assay: Antiproliferative activity against human OVCAR-3 cells assessed as cell growth inhibition at 10 uM incubated for 48 hrs by SRB assay relative to control; method in brief: as §1
[9] = tested on: HCC 2998; assay: Antiproliferative activity against human HCC 2998 cells assessed as cell growth inhibition at 10 uM incubated for 48 hrs by SRB assay relative to control
[10] = tested on: MDA-MB-468; assay: Antiproliferative activity against human MDA-MB-468 cells assessed as cell growth inhibition at 10 uM incubated for 48 hrs by SRB assay relative to control
[11] = tested on: SF-268; assay: Antiproliferative activity against human SF-268 cells assessed as cell growth inhibition at 10 uM incubated for 48 hrs by SRB assay relative to control
[12] = tested on: PC-3; assay: Antiproliferative activity against human PC-3 cells assessed as cell growth inhibition at 10 uM incubated for 48 hrs by SRB assay relative to control
[13] = tested on: COLO 205; assay: Antiproliferative activity against human COLO 205 cells assessed as cell growth inhibition at 10 uM incubated for 48 hrs by SRB assay relative to control
[14] = tested on: SF-295; assay: Antiproliferative activity against human SF-295 cells assessed as cell growth inhibition at 10 uM incubated for 48 hrs by SRB assay relative to control; method in brief: as §1
[15] = tested on: A498; assay: Antiproliferative activity against human A498 cells assessed as cell growth inhibition at 10 uM incubated for 48 hrs by SRB assay relative to control; method in brief: as §1
[16] = tested on: UACC-62; assay: Antiproliferative activity against human UACC-62 cells assessed as cell growth inhibition at 10 uM incubated for 48 hrs by SRB assay relative to control
Method in brief: (§2)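 Cells pre-incubated 24 h at 37°C, 5% CO2, then exposed to compound (DMSO stock diluted in medium with 50 µg/mL gentamicin) for 48 h. Adherent cells fixed with cold TCA (final 10%, 60 min, 4°C); suspension cells fixed with 16% TCA final. Stained with 0.4% SRB in 1% acetic acid for 10 min, dye solubilized in 10 mM Trizma base, absorbance read at 515 nm. Growth calculated against time-zero and untreated control plates.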

[17] = tested on: DU-145; assay: Antiproliferative activity against human DU-145 cells assessed as cell growth inhibition at 10 uM incubated for 48 hrs by SRB assay relative to control
[18] = tested on: SNB-75; assay: Antiproliferative activity against human SNB-75 cells assessed as cell growth inhibition at 10 uM incubated for 48 hrs by SRB assay relative to control; method in brief: as §2
[19] = tested on: Malme-3M; assay: Antiproliferative activity against human Malme-3M cells assessed as cell growth inhibition at 10 uM incubated for 48 hrs by SRB assay relative to control
[20] = tested on: HCT-15; assay: Antiproliferative activity against human HCT-15 cells assessed as cell growth inhibition at 10 uM incubated for 48 hrs by SRB assay relative to control
[21] = tested on: ACHN; assay: Antiproliferative activity against human ACHN cells assessed as cell growth inhibition at 10 uM incubated for 48 hrs by SRB assay relative to control
[22] = tested on: SNB-19; assay: Antiproliferative activity against human SNB-19 cells assessed as cell growth inhibition at 10 uM incubated for 48 hrs by SRB assay relative to control; method in brief: as §2
[23] = tested on: SK-MEL-28; assay: Antiproliferative activity against human SK-MEL-28 cells assessed as cell growth inhibition at 10 uM incubated for 48 hrs by SRB assay relative to control; method in brief: as §1
[24] = tested on: OVCAR-4; assay: Antiproliferative activity against human OVCAR-4 cells assessed as cell growth inhibition at 10 uM incubated for 48 hrs by SRB assay relative to control
[25] = tested on: MCF7; assay: Antiproliferative activity against human MCF7 cells assessed as cell growth inhibition at 10 uM incubated for 48 hrs by SRB assay relative to control
[26] = tested on: HOP-62; assay: Antiproliferative activity against human HOP-62 cells assessed as cell growth inhibition at 10 uM incubated for 48 hrs by SRB assay relative to control
[27] = tested on: SN12C; assay: Antiproliferative activity against human SN12C cells assessed as cell growth inhibition at 10 uM incubated for 48 hrs by SRB assay relative to control
[28] = tested on: CCRF-CEM; assay: Antiproliferative activity against human CCRF-CEM cells assessed as cell growth inhibition at 10 uM incubated for 48 hrs by SRB assay relative to control; method in brief: as §1
[29] = tested on: IGROV-1; assay: Antiproliferative activity against human IGROV-1 cells assessed as cell growth inhibition at 10 uM incubated for 48 hrs by SRB assay relative to control
[30] = tested on: MOLT-4; assay: Antiproliferative activity against human MOLT-4 cells assessed as cell growth inhibition at 10 uM incubated for 48 hrs by SRB assay relative to control
[31] = tested on: LOX IMVI; assay: Antiproliferative activity against human LOX IMVI cells assessed as cell growth inhibition at 10 uM incubated for 48 hrs by SRB assay relative to control
[32] = tested on: HT-29; assay: Antiproliferative activity against human HT-29 cells assessed as cell growth inhibition at 10 uM incubated for 48 hrs by SRB assay relative to control; method in brief: as §1

Compound	inhibition of growth at 10 µM [1] [%]	inhibition of growth at 10 µM [2] [%]	inhibition of growth at 10 µM [3] [%]	inhibition of growth at 10 µM [4] [%]	inhibition of growth at 10 µM [5] [%]	inhibition of growth at 10 µM [6] [%]	inhibition of growth at 10 µM [7] [%]	inhibition of growth at 10 µM [8] [%]	inhibition of growth at 10 µM [9] [%]	inhibition of growth at 10 µM [10] [%]	inhibition of growth at 10 µM [11] [%]	inhibition of growth at 10 µM [12] [%]	inhibition of growth at 10 µM [13] [%]	inhibition of growth at 10 µM [14] [%]	inhibition of growth at 10 µM [15] [%]	inhibition of growth at 10 µM [16] [%]	inhibition of growth at 10 µM [17] [%]	inhibition of growth at 10 µM [18] [%]	inhibition of growth at 10 µM [19] [%]	inhibition of growth at 10 µM [20] [%]	further results
Cc1nc2c(cnn2-c2ccccc2)c(=O)n1-c1ccc(/N=C2\C(=O)Nc3ccccc32)cc1	17.9	< 15	17.6	16.8	31.7	< 15	18.8	24.3	< 15	51.4	< 15	24	< 15	24.7	< 15	36.2	< 15	< 15	23.1	15.7	inhibition of growth at 10 µM [21]: 27.7%; inhibition of growth at 10 µM [22]: 36%; inhibition of growth at 10 µM [23]: < 15%; inhibition of growth at 10 µM [24]: 43.9%; inhibition of growth at 10 µM [25]: 33.7%; inhibition of growth at 10 µM [26]: < 15%; inhibition of growth at 10 µM [27]: 37.3%; inhibition of growth at 10 µM [28]: 37.8%; inhibition of growth at 10 µM [29]: 34.7%; inhibition of growth at 10 µM [30]: 34.1%; inhibition of growth at 10 µM [31]: 18.3%; inhibition of growth at 10 µM [32]: < 15%
Cc1nc2c(cnn2-c2ccccc2)c(=O)n1-c1ccc(N2C(=O)C=CC2=O)cc1	< 15	< 15	< 15	< 15	< 15	< 15	< 15	< 15	< 15	18.6	< 15	< 15	< 15	< 15	< 15	< 15	< 15	< 15	< 15	< 15	inhibition of growth at 10 µM [21]: < 15%; inhibition of growth at 10 µM [22]: < 15%; inhibition of growth at 10 µM [23]: < 15%; inhibition of growth at 10 µM [24]: < 15%; inhibition of growth at 10 µM [25]: < 15%; inhibition of growth at 10 µM [26]: < 15%; inhibition of growth at 10 µM [27]: < 15%; inhibition of growth at 10 µM [28]: 32.2%; inhibition of growth at 10 µM [29]: < 15%; inhibition of growth at 10 µM [30]: < 15%; inhibition of growth at 10 µM [31]: < 15%; inhibition of growth at 10 µM [32]: < 15%
Cc1nc2c(cnn2-c2ccccc2)c(=O)n1-c1ccc(N2C(=O)c3ccccc3C2=O)cc1	< 15	< 15	< 15	< 15	< 15	< 15	< 15	< 15	< 15	< 15	< 15	< 15	< 15	< 15	< 15	< 15	< 15	< 15	< 15	< 15	inhibition of growth at 10 µM [21]: < 15%; inhibition of growth at 10 µM [22]: < 15%; inhibition of growth at 10 µM [23]: < 15%; inhibition of growth at 10 µM [24]: < 15%; inhibition of growth at 10 µM [25]: < 15%; inhibition of growth at 10 µM [26]: < 15%; inhibition of growth at 10 µM [27]: < 15%; inhibition of growth at 10 µM [28]: < 15%; inhibition of growth at 10 µM [29]: < 15%; inhibition of growth at 10 µM [30]: < 15%; inhibition of growth at 10 µM [31]: < 15%; inhibition of growth at 10 µM [32]: < 15%

— ChEMBL document CHEMBL5356993, “Novel pyrazolo[3,4-d]pyrimidine derivatives: design, synthesis, anticancer evaluation, VEGFR-2 inhibition, and antiangiogenic activity” (RSC Med Chem, 2023)
